core dimer inh – HCV core protein dimerization inhibition; TR-FRET GST/Flag-core106 dimerization, 1536-well; inhibition, % at 5 µM; 300,000 tested, 0.33% active; AID 1899;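 active = inhibition above the mean of all tested compounds plus 3 SD, set per screening campaign, cut at about 45% in these data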
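System: GST/Flag-tagged HCV core106 proteins. Incubation: compound-protein-antibody incubation 4 h at 22.5 °C. Technique: HTRF with 340 nm excitation, 617/671 nm emission. Medium: KF-containing HEPES buffer, pH 7.45, DTT, CHAPS, BSA. Read-out: inhibition (%) from 671 over 617 nm ratio. Also added: Eu(K)-anti-GST 90 ng/mL plus XL665-anti-Flag 1 µg/mL.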
IMP-1 inh – inhibitors of Pseudomonas aeruginosa IMP-1 metallo-beta-lactamase; 290,000 tested, 0.45% active; inhibition, % at 5.6 µM; purified IMP-1, nitrocefin hydrolysis, epi-absorbance fluorescence;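 active = inhibition above the mean plus 3 SD of all compounds in the same screening run, cut at about 4.5% in these data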;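 also: 0% = IMP-1 with DMSO and 100% = DMSO wells lacking enzyme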
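Assay system: purified IMP-1; Quantity: IMP-1 0.2 nM before substrate addition; Medium: HEPES buffer pH 7.1 with ZnSO4 and Brij 35; Incubation: 15 min enzyme–compound preincubation, then 25 min nitrocefin reaction, 25 °C; Signal: fluorescence quenching readout, ex 480/em 530 nm; Controls: DMSO with and without IMP-1; Repeats: singlicate testing.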
PHOSPHO1 inh – blocks human PHOSPHO1 phosphatase activity. recombinant PHOSPHO1, absorbance phosphatase assay. inhibition, % at 13.3 µM. 290,000 tested, 1.1% active; in the data active = inhibition above about 60%
Target sequence (Q8TCT1 whole entry, looked up): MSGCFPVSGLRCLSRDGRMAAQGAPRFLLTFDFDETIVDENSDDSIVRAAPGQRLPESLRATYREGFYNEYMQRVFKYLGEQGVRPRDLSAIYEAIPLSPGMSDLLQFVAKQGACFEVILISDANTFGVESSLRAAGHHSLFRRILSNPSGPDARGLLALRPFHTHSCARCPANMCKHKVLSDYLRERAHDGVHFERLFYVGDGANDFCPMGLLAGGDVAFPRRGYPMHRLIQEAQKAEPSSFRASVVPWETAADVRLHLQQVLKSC
SUMO HTRF inh – inhibitors of human SUMOylation (UBC9); P63279; HTRF SUMOylation assay, SAE1/SAE2 + UBC9, in vitro; inhibition, % at 35 µM; 290,000 tested, 0.36% active; in the data active = inhibition above about 50%, passing the limit was not always enough
Target sequence (P63279 whole entry, looked up): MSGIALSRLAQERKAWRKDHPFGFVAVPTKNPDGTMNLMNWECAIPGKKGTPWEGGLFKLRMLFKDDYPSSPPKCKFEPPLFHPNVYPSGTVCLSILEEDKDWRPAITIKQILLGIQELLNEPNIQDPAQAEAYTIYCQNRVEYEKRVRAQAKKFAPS
VIM-2 inhibitor – inhibitors of Pseudomonas aeruginosa VIM-2 metallo-beta-lactamase; 290,000 tested, 0.89% active; inhibition, % at 5.6 µM; purified VIM-2, nitrocefin hydrolysis, epi-absorbance fluorescence;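 active = inhibition above the mean of all tested compounds plus 3 SD, cutoff set per screening run, cut at about 7.5% in these data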;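 also: red hydrolysis product quenches plate fluorescence so inhibitors raise well fluorescence; 0% = enzyme with DMSO and 100% = DMSO without enzyme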
NS3 helicase inh – blocks Hepatitis C virus NS3 helicase unwinding; inhibition, % at 10.9 µM; 290,000 tested, 0.56% active; NS3 helicase DNA unwinding, Cy5 molecular beacon fluorescence; AID 1800;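 active = inhibition above the mean of all tested compounds plus 3 SD, set per campaign, cut at about 35% in these data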;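 also: 0% = DMSO wells and 100% = thioflavine S control wells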
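Control set: DMSO versus 110 µM thioflavine S; Material: NS3 helicase fragment of HCV; Measured by: Cy5 fluorescence at 0 and 60 min, beacon hairpin quenching; Read-out basis: percent inhibition from t60/t0 fluorescence ratio; Times: reaction time 60 min, 25 °C; Repeats: single replicate; Compound dosing: single dose, 10.9 µM nominal final, DMSO 0.8% final.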
* = called active by the depositor; . = not tested or not shown; ! = a repeat was not active. Only some compounds are listed: those with a hit (about 3.1% of all), similar ones and a draw of the others.

SMILES	core dimer inh	IMP-1 inh	PHOSPHO1 inh	SUMO HTRF inh	VIM-2 inhibitor	NS3 helicase inh
Cc1cc(C)c2c(CN3CCN(Cc4ccccc4)CC3)cc(=O)oc2c1C	7	-1	32	-13	9.8*	-56
CCOC(=O)C1(CCOc2ccccc2)CCN(Cc2cccc3nonc23)CC1	1	-2	60*	-30	-6	-17
O=C(COc1ccc(C(=O)NCC2CCCO2)cc1)Nc1cccc(C(F)(F)F)c1 (stereo unspecified)	2	.	.	.	.	.
COc1cc(CNc2ccc(S(N)(=O)=O)cc2)ccc1OCC(=O)NC1CCCCC1	1	-2	20	-4	-3	3
CCCn1c(SCC(=O)Nc2nnc(C)s2)nnc1C1CC1	-20	-2	20	9	7.8*	13
Cc1cccc(C(=O)Nc2sc3c(c2C(=O)O)CCC3)c1	0	0	28	16	0	29
Cn1c(OCc2cccnc2)nc2c1c(=O)n(Cc1ccc(F)cc1)c(=O)n2C	10	-2	28	22	1	-1
COc1ccc(C(=O)Nc2ccc(-c3nnn(CC(=O)NCc4ccco4)n3)cc2)cc1	6	-3	40	61*	-2	13
Cc1ccc(-c2ccc(/C=C/C(=O)c3ccccc3)o2)cc1	20	2	-16	43	0	22
COc1ccccc1OCCc1nnc(N)s1	-1	-1	3	5	-2	2
CCOc1ccc(N2C(=O)c3ccc(C(=O)OCC(=O)N(CC)C4CCS(=O)(=O)C4)cc3C2=O)cc1 (stereo unspecified)	5	-4	12	54*	-2	2
CN(CCO)c1nc(N)c2c(N)nc3c(c2c1C#N)CC(=O)N3Cc1cccs1	2	-1	-8	101*	-3	-3
O=C(CSc1ncccn1)Nc1ccc2c(c1)CCC2	0	-2	22	12	-2	-24
Cc1ccc2[nH]c(C(=O)O)c(-c3ccccc3)c2c1	3	3	20	14	9.9*	21
COc1cccc(NC(=O)CN(C)C(=O)c2cc3c(s2)CCC(C)C3)c1 (stereo unspecified)	8	.	.	.	.	.
CCOc1cccc(-c2nnc3sc(-c4ccco4)nn23)c1	3	-3	64*	29	-2	3
COc1ccc(Cn2c(=N)c(C(=O)NCC3CCCO3)cc3c(=O)n4ccccc4nc32)cc1 (stereo unspecified)	4	-3	8	8	9.2*	-9
CC1=CC(C)(C)N(C(=O)CNC2CCCC2)c2cc(C)ccc21	0	34*	23	13	-5	31
CC(=O)c1sc2nc(-c3cccs3)ccc2c1N	13	-2	73*	6	-3	11
O=C(c1ccco1)N1CCCN(Cc2nc(-c3cccs3)no2)CC1	1	0	24	6	-2	1
COc1ccc(Nc2nccc(-c3cccc(N)c3)n2)cc1	-8	0	42	-8	0	-16
COc1ccc(C)cc1NC(=O)NNC(=O)C(C)Oc1ccc([N+](=O)[O-])cc1 (stereo unspecified)	1	-4	-15	-5	0	0
CCn1c(SCc2ccc(C#N)cc2)nnc1-c1cccc(Cl)c1	0	-1	36	-6	-1	-2
CCn1c(=O)c(CCC(=O)N2CCOCC2)c(C)c2c(C)nn(-c3ccccc3)c21	-1	-1	30	.	8.4*	-24
CN(CC(=O)Nc1ccc(F)cc1)C(=O)COC(=O)CNC(=O)c1sc2ccccc2c1Cl	5	.	.	.	.	.
SMILES	core dimer inh	IMP-1 inh	PHOSPHO1 inh	SUMO HTRF inh	VIM-2 inhibitor	NS3 helicase inh
CCCCOc1ccc(CN2CCC(O)CC2)cc1	-3	45*	22	22	-3	-11
Cc1nnc(NC(=O)COc2ccc3c(C)cc(=O)oc3c2)s1	79*	0	33	25	-2	9
COC(c1ccccc1)c1nnc(CCC(=O)NC2C3CC4CC(C3)CC2C4)o1 (stereo unspecified)	-2	0	60*	0	-1	-3
O=C(CCC1CCCN(C(=O)c2ccc3cc[nH]c3c2)C1)N1CCN(c2ccccn2)CC1 (stereo unspecified)	1	0	50	13	-2	-4
Cc1ccc(S(=O)(=O)N2CCN(C(=O)CNC(=O)c3ccc(Br)o3)CC2)cc1	4	.	.	.	.	.
O=C(O)C1=C(C(=O)Nc2cc(C(F)(F)F)ccc2Cl)CCCC1	-6	9.9*	32	8	4	-3
COC(=O)C1=C(N)Oc2cc(N(C)C)ccc2C1c1ccccc1OC (stereo unspecified)	-4	7.5*	16	-2	-1	-3
O=C(O)c1ccc(N2C(=O)/C(=C/c3ccc(-c4ccc([N+](=O)[O-])cc4)o3)C=C2c2ccccc2)cc1	30	-1	16	40	-2	40*
CC[C@H](C)/C=C(C)/C=C/C1=CC2=CC(=O)[C@]3(C)OC(=O)[C@@H](C(C)=O)[C@@H]3C2=CO1	56*	-1	24	22	-3	34
COc1ccccc1C1=NOC(CN2C(=O)c3ccccc3S2(=O)=O)C1 (stereo unspecified)	-5	-4	37	14	7.7*	-3
C=CCNC(=S)N1CCN(C2CCCCC2)CC1	-2	-2	38	2	-2	10
Cn1c(CNC(=O)CNC(=O)Cc2ccc(F)cc2)cc(=O)n(C)c1=O	-1	-4	46	7	-3	5
CN(CC(=O)Nc1cccc(F)c1)C(=O)/C=C/c1cn(Cc2ccccc2)nc1-c1cccnc1	7	.	.	.	.	.
Cc1cc2occ(CC(=O)N(C)CC(=O)Nc3ccc(F)cc3)c2cc1C	1	.	.	.	.	.
O=C1/C(=C/C=C/c2ccccc2)Oc2c1ccc(O)c2CN1CCN(CCO)CC1	-5	-1	32	25	-2	-62
COc1ccc(N(CC(=O)NCCSCc2ccc(Cl)cc2)S(C)(=O)=O)cc1Cl	6	-1	4	-1	-2	-14
C=CCn1c(N)c(C(=O)NCCC2=CCCCC2)sc1=S	-6	-2	77*	5	0	-5
O=C(C1CCN(c2ncnc3c2sc2cccc(F)c23)CC1)N1CCOCC1	6	-2	-1	15	11*	3
Cc1ccc(-c2c(NCCc3ccccc3)c(=O)c2=O)cc1	8	5.3*	14	9	-1	-2
CC1(C)CCCC2=C1CC1C(=O)N(O)C(=O)C1C2 (stereo unspecified)	-3	1	-9	17	2	0
Cc1snc(SCC(=O)c2ccc(Cl)cc2)c1C#N	3	-1	84*	-24	1	2
Cn1c(C(=O)NCCN2CCN(c3ccccc3F)CC2)cc2c(=O)n(C)c3ccccc3c21	-2	-1	-14	2	8.8*	-29
CCOC(=O)COc1ccc2c(=O)c(-c3ccccc3OC)coc2c1	61*	-4	17	10	-2	9
COC(=O)c1c(/N=C/N(C)C)sc2c1CCN(c1ncc(C(F)(F)F)cc1Cl)C2	7	5.0*	18	-12	-1	2
